We go through 22 molecules from ChEMBL document CHEMBL1152580, “Toward establishing structure-activity relationships for oxygenated coumarins as differentiation inducers of promonocytic leukemic cells” (Bioorg Med Chem, 2009).

Activity calls are given as the source filed them. The calls are words filed in the database; no cut-off is given here.

The test system of test [1] is U-937. Nature of the test: Growth inhibition of human U937 cells assessed as [3H]5-methyl thymidine incorporation after 48 hrs by liquid scintillation counting. The format is functional, cell-based. In short, it runs like this:
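Exponentially growing U-937 cells (10⁴ per well in RPMI 1640) exposed to coumarins up to 2.0 mM or 0.0001% (v/v) DMSO for 48 h. 0.5 µCi [³H]5-methyl thymidine added 12 h before the end. Cells harvested, incorporation read by liquid scintillation counting as % of DMSO control. IC50 from sigmoidal dose-response fit; quadruplicate, at least four independent experiments.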
(Dividing cells build labelled thymidine or BrdU into new DNA.)

Test [2] concerns U-937. Nature of the test: Cytotoxicity against human U937 cells after 48 hrs by trypan blue assay. The following applies: U-937, 48 h. The format is functional. Put shortly: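 U-937 cells in exponential growth seeded at 10⁵ cells/mL RPMI 1640, exposed to coumarin 0.15 µM to 2.0 mM or 0.0001% (v/v) DMSO vehicle for 48 h at 5% CO₂. Viable cells counted by trypan blue exclusion (0.4%, 5 min) in a hemocytometer. CC50 from sigmoidal dose-response fit; quadruplicate, at least four independent experiments.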

The subject of test [3] is U-937. Nature of the test: Induction of human U937 cell differentiation assessed as increase in rhC5a-stimulated intracellular calcium at 50 uM after 2 days. The class given is functional, cell-based. In short, it runs like this: (§1)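 CD88 read-out as C5a-evoked Ca²⁺ release: U-937 cells (1 × 10⁶/mL) treated 48 h with 5, 25 or 50 µM compound, 400 µM dbcAMP or 0.0001% DMSO. Loaded with 2 µM Fura 2-AM in BSS pH 7.5, 30 min, 37 °C, then 2 × 10⁶ cells/mL. F340/F380 (emission 505 nm) recorded for 8 min at 37 °C with rhC5a or ATP injection. Calibrated with Triton X-100/EGTA; ≥3 experiments.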
(Calcium assays in cells follow changes in intracellular calcium, usually with a dye or a luminescent sensor.)

Test [4] deals with U-937. Briefly: Induction of human U937 cell differentiation assessed as expression of CD88 receptor at 50 uM after 2 days. The format is functional, cell-based. Put shortly:
as §1

Test [5] concerns U-937. Briefly: Induction of human U937 cell differentiation assessed as expression of CD88 receptor at 5 uM after 2 days. The format is functional, cell-based. Put shortly:
as §1

Test [6] has as its system U-937. Briefly: Growth inhibition of human U937 cells assessed as cell proliferation after 72 hrs. The settings on record: TDE = time-dependent effect. The class given is functional, cell-based. Put shortly:
(§2)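 U-937 cells seeded at 10⁵ cells/mL and treated with 25 or 50 µM compound, 400 µM dbcAMP (positive control) or 0.0001% (v/v) DMSO for up to 72 h (sampled at 24, 48, 72 h). Cell number counted on a Coulter Z-1, with density kept ≤1 × 10⁶ cells/mL. Expressed as % of DMSO control; n = 3.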

The test system of test [7] is U-937. Briefly: Growth inhibition of human U937 cells assessed as proliferation at 50 uM after 72 hrs. The class given is functional. The settings on record: U-937, 72 h, read-out: Activity. Put shortly:
as §2

For test [8], the system named is U-937. Briefly: Induction of human U937 cell differentiation assessed as burst oxidative capacity at 25 uM after 72 hrs by NBT reduction assay relative to control. The class given is functional, cell-based. Put shortly: (§3)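 NBT reduction: U-937 cells (2 × 10⁵/mL) treated 72 h with 25 or 50 µM compound, 1 µM ATRA (positive control) or 0.0001% (v/v) DMSO. Washed, then incubated in RPMI containing 1 mg/mL NBT and 1 µg/mL PMA for 30 min at 37 °C. Formazan dissolved in DMSO, A570 read relative to DMSO control (=1); n = 3.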

Test [9] has as its system U-937. Nature of the test: Induction of human U937 cell differentiation assessed as expression of CD11b levels at 50 uM after 72 hrs relative to control. The class given is functional, cell-based. Put shortly:
(§4)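 U-937 cells (2 × 10⁵/mL) treated 72 h with 25 or 50 µM compound, 400 µM dbcAMP (positive control) or 0.0001% (v/v) DMSO. Washed in PBS, stained with saturating PE anti-CD11b or isotype control, 4 °C, 30 min. Analysed by flow cytometry, ≥5000 events; CD11b relative to DMSO control (=1); n = 3.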

Test [10] concerns U-937. Briefly: Induction of human U937 cell differentiation assessed as increase in rhC5a-stimulated intracellular calcium at 25 uM after 2 days. The format is functional, cell-based. In short, it runs like this:
as §1

The test system of test [11] is U-937. Briefly: Induction of human U937 cell differentiation assessed as expression of CD88 receptor at 25 uM after 2 days. The class given is functional, cell-based. In short, it runs like this: as §1
The subject of test [12] is U-937. Briefly: Induction of human U937 cell differentiation assessed as burst oxidative capacity at 50 uM after 72 hrs by NBT reduction assay relative to control. The class given is functional, cell-based. Put shortly:
as §3

Test [13] concerns U-937. Briefly: Induction of human U937 cell differentiation assessed as expression of CD11b levels at 25 uM after 72 hrs relative to control. The format is functional, cell-based. Put shortly:
as §4

By IC50 is commonly meant the concentration needed to halve the response being measured. For orientation: CC50 means the concentration that lowers cell viability or growth by half. On to `COc1cc2ccc(=O)oc2cc1OCC=C(C)C` [PRENYLETIN 6-METHYL ETHER], for which, in the test with U-937 [1], the IC50 was above 400 µM. Besides, the CC50 in the test with U-937 [2] stood at 799 µM.
As to `O=c1ccc2c(Br)c3c(cc2o1)OCO3`, in the test with U-937 [1], the IC50 was above 400 µM. This molecule had a CC50 in the test with U-937 [2] above 2000 µM.
For `COc1c2c(cc3oc(=O)ccc13)OCO2` the same measures were 2.2 µM and 252 µM.
On to `COc1cc2oc(=O)ccc2c(OC)c1OC` [5,6,7-TRIMETHOXYCOUMARIN], for which the IC50 with U-937 [1] worked out at 182 µM. The molecule further returned a CC50 with U-937 [2] of 790 µM.
For `COc1cc(OC)c2ccc(=O)oc2c1OCC=C(C)C` [ARTANIN] the same measures were 177 µM and 535 µM.
On to `CC(C)=CCOc1c2c(cc3oc(=O)ccc13)OCO2`, for which, in the test on U-937 [1], the IC50 was determined as 3.5 µM. In the test on U-937 [2], this molecule had a 50% cytotoxic concentration (CC50) of 266 µM.
For `O=c1ccc2ccc3c(c2o1)OCO3` the same measures were above 400 µM and above 2000 µM.
For `C=C(C)C(O)COc1cc2oc(=O)ccc2cc1OC` (configuration not stated), in that order: above 400 µM and 704 µM.
For `COc1cc(OC)c2ccc(=O)oc2c1OC` the same measures were above 400 µM and above 2000 µM.
For the molecule `CC(C)=CCOc1cc2oc(=O)ccc2cc1O` [PRENYLETIN], the IC50 in the test on U-937 [1] is above 400 µM. Also, half-maximal cytotoxicity with U-937 [2] (CC50) was put at 820 µM.
Consider `O=c1ccc2ccccc2o1` [COUMARIN], for which the IC50 in the test on U-937 [1] is above 400 µM. Also, the CC50 in the test on U-937 [2] is above 2000 µM.
For `COc1c2c(cc3ccc(=O)oc13)OCO2` the same measures were above 400 µM and above 2000 µM.
For the molecule `COc1cc2oc(=O)ccc2c(OC)c1O` [FRAXINOL], the IC50 in the test with U-937 [1] was above 400 µM. Also, the CC50 in the test on U-937 [2] was above 2000 µM.
`CC1(C)OC1COc1c2c(cc3oc(=O)ccc13)OCO2` (configuration not stated): in the test on U-937 [1], the IC50 was above 400 µM. This molecule had a CC50 in the test with U-937 [2] of 899 µM.
In the case of `CC(C)(O)C(O)COc1c2c(cc3oc(=O)ccc13)OCO2` (configuration not stated), the IC50 in the test with U-937 [1] turned out to be 192 µM. For the same molecule, the outcome in the test on U-937 [3], in the test on U-937 [4] and in the test on U-937 [8] was Active. Besides, the outcome with U-937 [5] and in the test with U-937 [9] was inactive. Further, the “growth inhibition (GI)” value in the test with U-937 [6] was “tde”. For the same molecule, in the test on U-937 [7], the growth at 50 µM turned out to be 38%. The molecule further gave a CC50 in the test on U-937 [2] of 420 µM.
With `COC(C)(C)C(O)COc1c2c(cc3oc(=O)ccc13)OCO2` (configuration not stated), in the test with U-937 [1], the IC50 is 25.3 µM. For the same molecule, the outcome in the test on U-937 [10], with U-937 [3], with U-937 [4], in the test on U-937 [8] and with U-937 [12] was Active. The Activity entry in the test on U-937 [11] was “Agonist”. The result with U-937 [5], in the test with U-937 [13] and in the test on U-937 [9] was inactive. The “growth inhibition (GI)” value in the test with U-937 [6] is “tde”. Besides, in the test on U-937 [7], the growth at 50 µM stood at 62.5%. In addition, the midpoint of cytotoxicity with U-937 [2], the CC50, lay at 365 µM.
For `CC(C)(Cl)C(O)COc1c2c(cc3oc(=O)ccc13)OCO2` (configuration not stated), the half-inhibitory concentration (IC50) with U-937 [1] was 227 µM. In the test with U-937 [2], this molecule had a CC50 of 567 µM.
On to `COc1c2c(c(OC)c3oc(=O)ccc13)OCO2`, for which the IC50 in the test on U-937 [1] was above 400 µM. The molecule also gave a CC50 in the test on U-937 [2] above 2000 µM.
For `O=c1ccc2c(F)c3c(cc2o1)OCO3`, in that order: above 400 µM and above 2000 µM.
In the case of `O=c1ccc2c(O)c3c(cc2o1)OCO3`, the IC50 in the test on U-937 [1] came to 255 µM. In addition, in the test on U-937 [2], the CC50 was above 2000 µM.
As for `COc1cc(OC)c2ccc(=O)oc2c1O` [LEPTODACTYLONE], the half-inhibitory concentration (IC50) in the test on U-937 [1] was above 400 µM. Moreover, the CC50 in the test with U-937 [2] was above 2000 µM.
As for `O=c1ccc2cc3c(cc2o1)OCO3` [AYAPIN], in the test with U-937 [1], the IC50 is above 400 µM. Besides, the 50% cytotoxic concentration (CC50) with U-937 [2] was above 2000 µM.
